The EternaBench riboswitch data

Tested on: MS2 coat protein
Assay: apparent Kd, MS2 coat protein; higher = weaker binding; RNA-MaP array; FMN 200 µM where present
Method in brief: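 In 100 mM Tris-HCl pH 7.5, 80 mM KCl, 4 mM MgCl2, BSA, DTT, yeast tRNA and Tween-20, SNAP-549-labelled MS2 coat protein was titrated from 0.7 or 1.5 nM, doubling to 3 µM, over designs transcribed by stalled E. coli RNA polymerase on Illumina sequencing-chip clusters. This was done first without ligand, then with ligand held constant. After green signal was normalised to red-channel RNA signal and control-cluster median Fmax, the apparent Kd was taken as the median of filtered per-cluster binding-curve fits.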

[1] = designed as: OFF switch for flavin mononucleotide, no ligand
[2] = ligand present: flavin mononucleotide, designed as: OFF switch for flavin mononucleotide
[3] = designed as: ON switch for flavin mononucleotide, no ligand
[4] = ligand present: flavin mononucleotide, designed as: ON switch for flavin mononucleotide

| Sequence | apparent Kd [1] [nM] | apparent Kd [2] [nM] | apparent Kd [3] [nM] | apparent Kd [4] [nM] |
| --- | --- | --- | --- | --- |
| CACUCGUGUCUAGGAUAUGAGUGACAAGCGCGAGAUUUUCUCGCUGCUAGCUCAGAAGGAGACAUGAGGAUCACCCAUGUAAGG | 144 | 25.4 | – | – |
| CAGUACUGAGGAUAUACAUGAGGAUCACCCAUGUGCCUAAGCUAGGAUACUAGCAUUAGUAGAAGGCAGUACUG | 12.8 | 24.8 | – | – |
| GACUGAUUGUAGAAGGUACUUGAAUAUAUAUUUUAUCUCAUGUGACAUGAGGAUCACCCAUGUAGUAAGGAUAUACAUAUCACA | – | – | 52.9 | 42.2 |
| AAAACGUCAGGAUAUCCAAUAUAUGACAUGAGGAUCACCCAUGUUUCCACUCGUACCUCCGGAGAAGGGACAAAUA | 41.5 | 34 | – | – |
| CGGCAUCAUGUAGGAUAUGCGUGGCGAAGCUAUGCAGAAGGACAUGAGGAUCACCCAUGUCUUAGCUAGCGUACUAGCUUGCCG | 6.24 | 16.6 | – | – |
| UGGUACUAGGGAGGAUAUGGGAAGAUACAUGAGGAUCACCCAUGUUUAAGAUUGCCGAGAGGCAACUAGAAGGCCCUAGUACCU | – | – | 1120 | 130 |
| CACACCGUAGGAGGAUAUCCCUGGACAUGAGGAUCACCCAUGUUUAGCCCGUCCUCAUGUUAGUCGGAGAAGGCCUAGUGGUCG | 36.7 | 37.6 | – | – |
| GGUAGCUUCACAGGAUAUGCUAUCCUUUGGGUAGCAGAAGGGUGAUACAUGAGGAUCACCCAUGUGCUGCCAGGGCGUGAGCCC | – | – | 286 | 500 |
| CUGUUAUAGGUCCAGUUUUACAACAUGAGGAUCACCCAUGUGCAGGAUAUCGUGUUAAUUUUCAUCGAGAAGGGCAUAGUCACG | 37.6 | 105 | – | – |
| AAAAUAAGAACAGGAUAUGUGGGUUCGAAAAGCAAAGCUUUCCACAUGAGGAUCACCCAUGUGCCACAGAAGGGUUCGGGUGAU | – | – | 69.1 | 27.4 |
| AAAACGUGAGGAUAUGCACCAACCAAGGUUUUUCGGGUACGACAUGAGGAUCACCCAUGUAGAAGGCACGAAAA | 16.2 | 12.9 | – | – |
| GGAUAGGACAGAGGAUAUACGUGCUAGAGAUACUAGCAAACUUUCCUCACAUGAGGAUCACCCAUGUAGAAGGCUGUCCUAUCG | 21.1 | 483 | – | – |
| UUAGAAUUGCAAGGAUAUCUAAUUUAGAUAGUAAGAGAAGGUGCUUGAUAGUUACAUGAGGAUCACCCAUGUUUUUGGGUUUAU | – | – | 545 | 412 |
| GACGGAUGUAUAGGAUAUGCUGAGGAUAACUCAGCAGAAGGAUACAUGAGGAUCACCCAUGUAAUAAUAAUAAUAAUAACCGUC | 13.3 | 24.1 | – | – |
| GUUGUGUGAGGAUAUUCCUGGCCGUGUGGCCGGUUUGGGUGGCAGAAGGUACAUGAGGAUCACCCAUGUACGGG | 96.9 | 75.8 | – | – |
| AUACUCAUGUAAGGAUAUGCAGCCGAAACGGCUGCAGAAGGUACUAUAAUACAUGAGGAUCACCCAUGUCAAAAUAAACUAGUU | – | – | 155 | 36.5 |
| CCUCUGUUAGGAUAUCAAACACUAUCUGCUCCAGAGUUAAGUGAGAAGGGACAUGAGGAUCACCCAUGUAAAAU | 26.9 | 33.7 | – | – |
| AUUUUGUCAGGAUAUGACUAGUAGCACGAAAGUGCUACUACUUAGAAGGGACAUGAGGAUCACCCAUGUAUUCC | 15.2 | 16.1 | – | – |

| Sequence | apparent Kd [1] [nM] | apparent Kd [2] [nM] | apparent Kd [3] [nM] | apparent Kd [4] [nM] |
| --- | --- | --- | --- | --- |
| UCGUGAAGGACAGGAUAUGGACAUGAGGAUCACCCAUGUACAUGGGAAUAUAUACUGAAUUUAUACUAGAAGGGUUACAUAAAU | 27.4 | 16.7 | – | – |
| GUCAGCUCGUGAGGAUAUACAACACUGGUUCGGCAGUGUAUUAAGAUCACAUGAGGAUCACCCAUGUAGAAGGCACGAGCUGAU | 13.6 | 280 | – | – |
| UACAGACAUGAGGAUCACCCAUGUGAGGAUAUCGAUAACGAUAAAAUAAUAUAAACAACGAGAAGGCACAGCAU | 34.3 | 40.3 | – | – |
| AGUAACAGAGGAUAUACUGUUUUAUGUGUUUGUUAUUUUGAACAUGAGGAUCACCCAUGUAGAAGGCUGAAUAA | 22.2 | 21.3 | – | – |
| GUAAAGUGAGGAUAUGGUAAAUUAAUUAUUUAUUAAUUAAUCCAGAAGGCACAUGAGGAUCACCCAUGUAAAUG | 31.2 | 56.1 | – | – |
| GGAUCGAAUGUGAGGAUAUGCUGGUCCUUGGAUCAGCAGAAGGCACAUGAGGAUCACCCAUGUCCUCUCGGUCC | 248 | 458 | – | – |
| AAACAUGUCCGAGGAUAUCUGGAAACAUUUUCAAGAGAAGGCGGACAUGAGGAUCACCCAUGUCUCUCCUCAUCAAAUCCAAUU | 8.37 | 51.1 | – | – |
| AGUGCUAGAGGAUAUGCAGUGGCGUUCUGUAUUCACAGCUCACAUGAGGAUCACCCAUGUAGAAGGCUAGCUAC | 23.6 | 106 | – | – |
| AAGGUCAUCUGAGGAUAUCGACCUCAAAGGCUACGAGAAGGCAGACUGACAUGAGGAUCACCCAUGUACCGGGAAGAUGCCUCC | 15.8 | 173 | – | – |
| UUGGACGUCGUAGGAUAUGUAGGAUAUUUCUACAUGAGGAUCACCCAUGUUGACAUGGAAGAAGGACAGAAGGACGAUGUCCAU | – | – | 123 | 5.64 |
| UACGAUGUACAUGAGGAUCACCCAUGUCAUAUGCCCGUGACACAGGAUAUCCAGGAUAGGCCAAAGGAGAAGGGUGAUCCGCGG | – | – | 66.9 | 139 |
| GCUAGUAUUGCAGGAUAUUGAGAAUAAUUUUGGCAAGAAGGGCAUUACAUGAGGAUCACCCAUGUUUUCCUUAGUCAUACUAGC | 6.39 | 5.85 | – | – |
| AUUUUGUGAGGAUAUUAGUUGUAGAAAAUUGUUAGUAUAGCUGAGAAGGCACAUGAGGAUCACCCAUGUACAUC | 18 | 57.9 | – | – |
| AUAUUUGUGUAGAAGGUACGUGAUUAGUCAUAGUAAGGAUAUACUGACAUGAGGAUCACCCAUGUAUAAAUAGUUAAAUGUUCU | – | – | 14.4 | 8.52 |
| UGACUAGCAAUGUAUCGAAAGAUCACAUGAGGAUCACCCAUGUAGGAUAUGAGCAGAAAAUCUGCUCAGAAGGACAUGCUAGUC | 5.88 | 6.04 | – | – |
| ACUAGAUGAGGAUAUGCAUAUUUUCGUGUUCUUCUAGGUUAACAUGAGGAUCACCCAUGUAGAAGGCGUCUAUC | 22.2 | 39.7 | – | – |
| GGGUAACAUGAGGAUCACCCAUGUGAGGAUAUCCUAGGGAUGGAAGCUCGGCCAACCAGGAGAAGGUACUAAAG | 73.9 | 131 | – | – |
| AGCUGGUGACAGCAUCCAUCAUAACAUGAGGAUCACCCAUGUAGAAGGCUGUACGGUUACCGUACAGAGGAUAUACAAUGAUGG | 7.4 | 7.32 | – | – |
